# Assay outcomes as filed in PubChem BioAssay.
# Shown are actives, neighbours in structure and some others; about 7.1% of the full set was active somewhere.
# PTEN del growth = growth suppressors of cells with PTEN tumor suppressor deletion; HCT116 PTEN-null viability, CellTiter-Glo, 60 h; hits give low values; viability, % at 10 µM; 140,000 tested, 1.2% active;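 active = viability at or below a set limit, 4 SD under the median of all tested compounds, cut at about 3.7% in these data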;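 note: PTEN knockout HCT116 line with beta catenin targeted HCT116 as companion control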
# Lung fibro prol = blocks proliferation of human lung fibroblasts. LL 47 human lung fibroblast viability, ATP luminescence; hits give low values. viability, % at 10 µM. 85,000 tested, 1.1% active. AID 719;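 active = viability at or below 50% in the single dose screen; inactive = viability above 50%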;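 note: compound exposure lasted 72 h before the ATP readout; 100% = median luminescence of untreated cell-only wells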
#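 Material: human LL 47 lung fibroblast cells; quantity: 1,150 cells/well; medium: IMEM plus 15% FBS; doses: 0.1% DMSO in all compound wells; timing: overnight attachment after seeding, then 72 h compound exposure at 37 °C; detection: CellTiter-Glo luminescence; measure: % viability of median cell-only signal; controls: cell-only wells, no compound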
# Cav3 T inh = blocks human Cav3.2 T-type calcium channel. 100,000 tested, 4% active. AID 449739. Cav3.2-expressing cells, Fluo-4 calcium fluorescence FDSS; hits give low values. O95180. B-score at 10 µM;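 active = single-dose well whose peak fluorescence ratio is a statistical outlier from its plate by either plate-standardised score or position-corrected B-score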
# HCT116 bCat-KO = beta-catenin-lacking colon tumor cell growth suppression; HCT116 beta-catenin knockout viability, CellTiter-Glo, 60 h; hits give low values; viability, % at 10 µM; 140,000 tested, 1.5% active;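 active = viability at or under a set limit, the compound median less 4 SD, cut at about 6% in these data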;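 note: 0% = Hyamine 1622 control at 20 µM and 100% = untreated cell control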
# HUVEC prolif 384 = inhibitors of human endothelial cell proliferation. HUVEC proliferation, CellTiter-Glo luminescence, 72 h; hits give low values. viability, % at 10 µM (by protocol). 86,000 tested, 1.1% active. AID 648;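 active = viability at or below 30%; inactive = viability above 30%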;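 note: 100% = median luminescence of DMSO-only cell control wells on each plate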
# H69AR growth 86K = blocks growth of human H69AR lung tumor cells; H69AR lung tumor viability, ATP luminescence, 72 h; hits give low values; viability, % at 10 µM; 85,000 tested, 6% active; AID 598;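 active = viability at or below 40%; inactive = viability above 40%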;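 note: multidrug resistant small cell line overexpressing MRP-1 efflux transporter; 100% = mean luminescence of untreated control wells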
# The depositor's hits bear a star; · = not tested or not shown.
SMILES,PTEN del growth,Lung fibro prol,Cav3 T inh,HCT116 bCat-KO,HUVEC prolif 384,H69AR growth 86K
CCOCCn1c(=NC(=O)c2cc(Cl)sc2Cl)sc2cc(S(N)(=O)=O)ccc21,4.8,·,·,4.9*,·,·
COc1cc(Br)cc2cc(C(=O)OC3CCN(C)CC3)c(=O)oc12,·,101.4,1.27,·,94.9,35.8*
CCOc1cc2[nH]c(=O)n(Cc3cccc(OC)c3)c(=O)c2cc1OCC,27.4,95.0,0.0518,38.8,101.0,20.9*
OC(CNCCC1C=Nc2ccccc21)Cn1c2ccc(Cl)cc2c2cc(Cl)ccc21 (centres undefined),1.5*,·,·,1.2*,·,·
COc1ccc(C2=NNC(c3cccs3)=Nc3ccc(OC)cc32)cc1,87.0,93.9,-2.13,88.8,101.8,81.2
Cc1cc(C)nc(SCC(=O)c2ccc3c(c2)OCCO3)n1,99.4,·,0.805,99.3,·,·
CN(C)/C=C(\C#N)C(=O)c1cccc(Oc2ccc(Br)cc2)c1,105.3,96.8,-4.24*,103.8,84.6,99.2
Clc1ccccc1-c1nnc2sc(-c3ccc4c(c3)OCO4)nn12,65.4,91.9,-3.35,89.4,50.5,23.4*
Clc1ccc(Cn2ncc3c(NCc4ccco4)ncnc32)c(Cl)c1,18.1,·,-5.78*,22.7,50.8,26.1*
O=C(Nc1ccn(Cc2c(F)c(F)cc(F)c2F)n1)c1ccc(COc2ccc(Cl)cc2Cl)o1,66.2,·,-1.27,80.4,·,·
CCOC(=O)C1=NN(c2ccccc2)C2=NC(C)=C(C(=O)OC)C(c3ccc(C)cc3)N12 (centres undefined),82.2,·,·,84.9,·,·
COc1ccccc1-c1nc(C(N)=O)c2[nH]c(=O)n(-c3cccc(C)c3)c2n1,82.5,·,-0.524,94.5,·,·
CCC(Sc1nc2cc(OC)c(OC)cc2c(=O)n1Cc1ccco1)C(=O)NCCOC (centres undefined),92.3,97.5,2.48,93.9,90.0,65.5
Nc1nnc(CSCc2ccc(Cl)cc2)s1,88.1,·,·,91.5,·,·
COc1ccc(-n2ncc3c(NCC4CCCO4)ncnc32)cc1 (centres undefined),102.8,111.8,2.25,101.1,85.4,87.3
Clc1cc(Cl)cc(Nc2ncn[nH]2)c1,88.8,·,·,90.2,·,·
COc1cccc(NC2=Nc3cccc4cccc2c34)c1,72.0,·,·,86.6,·,·
CCCCc1c(C)c(C#N)c2nc3ccccc3n2c1Cl,1.1*,·,·,1.3*,·,·
COc1ccc(-c2cc(C(F)(F)F)c(C#N)c(SCC(=O)Nc3ccccc3C#N)n2)cc1,4.9,·,0.169,3.2*,·,·
COc1cc(NC(=O)c2ccco2)c(OC)cc1NC(=O)Nc1ccc(Cl)cc1,25.7,109.3,-0.0559,24.1,78.0,11.2*
COC1(OC)C=CC(=O)C=C1NC(=O)c1ccccc1OC(C)=O,·,·,0.743,·,·,·
COCCn1c(-c2cccc([N+](=O)[O-])c2)nc2c1c(=O)[nH]c(=O)n2Cc1ccccc1,84.8,·,·,85.1,·,·
Cc1cc(C(=O)OCC(=O)NCCC(C)C)c2ccccc2n1,103.4,105.5,-0.0293,96.6,100.4,95.4
COc1ccc(OC)c(-c2cc(C(=O)Nc3c(C)nn(Cc4ccccc4)c3C)no2)c1,61.8,101.2,-2.74,73.3,90.3,64.8
COc1ccc(N2CCN(C(c3ccccc3OC)c3nnnn3C3CCCC3)CC2)cc1 (centres undefined),82.7,95.6,-5.93*,87.3,103.6,107.5
SMILES,PTEN del growth,Lung fibro prol,Cav3 T inh,HCT116 bCat-KO,HUVEC prolif 384,H69AR growth 86K
COc1ccc(-n2c(Cc3cccn3C)nnc2SCC(=O)Nc2nccs2)cc1,95.8,91.1,-5.96*,93.3,82.7,93.7
CCOc1ccc(N(CC(=O)NC2CCCCC2)C(=O)CSc2nnc(COc3ccccc3)o2)cc1,70.1,97.2,-4.34*,63.5,76.2,35.8*
COc1ccc(NC(=O)COC(=O)c2c3c(nc4ccccc24)CCCC3)cc1Cl,13.4,·,-1.78,10.7,·,·
Cc1cc(C)cc(N=Cc2ccc([N+](=O)[O-])s2)c1,1.8*,·,·,1.9*,·,·
Cc1ccc(C(=O)CSc2nnc(CNc3ccc(C)cc3C)n2Cc2ccco2)cc1,59.3,94.2,-9.75*,69.3,97.1,61.3
Cc1[nH]c2ccccc2c1Cc1nnc(SCc2ccccc2)o1,79.0,93.6,-8.58*,87.6,96.0,110.8
C[C@]12CC[C@@H]3c4ccc(OC(=O)c5ccccc5)cc4CC[C@H]3[C@@H]1CC[C@@H]2O,44.5,92.6,-4.01,47.3,55.2,26.4*
O=C(CSc1nc2ccccc2o1)Nc1cc(C(F)(F)F)ccc1N1CCOCC1,76.7,·,-1.43,71.6,·,·
CCOc1cc(/C=C2/C(=N)N3C=CSC3=NC2=O)ccc1OCCCOc1ccccc1C,92.6,32.5*,-0.00799,90.8,17.8*,6.5*
C(=N\c1nc2ccccc2[nH]1)/c1cccs1,99.0,100.8,3.06*,107.9,98.2,98.8
COC(=O)C(NC(=O)c1ccccc1)(Nc1cc(C)cc(C)n1)C(F)(F)F (centres undefined),110.0,95.1,-4.19*,84.8,96.6,100.3
Cc1cc(NC(=O)CSc2nc3c(c(=O)n2CCc2ccccc2)SC(C)C3)no1 (centres undefined),94.6,75.4,0.115,89.5,83.7,73.4
COc1ccc(NC(=O)CSc2nc(-c3ccncc3)nn2CC(=O)N2CCCC2)cc1,102.4,87.8,-0.28,97.7,84.6,72.3
O=C(c1ccccc1)c1nn(-c2ccccc2)c(=O)cc1C(F)(F)F,13.8,·,-2.69,17.2,·,·
Cc1ccc(Cl)cc1N1CCN(C(=O)c2ccc(NS(=O)(=O)c3c(C)noc3C)cc2)CC1,57.2,·,·,70.4,·,·
Cc1cc(C)nc(-n2nc(C)cc2Nc2ccccc2)n1,45.1,77.3,·,39.6,78.3,10.4*
Cc1onc(-c2ccccc2)c1C(=O)Nc1sc2c(c1C(N)=O)CCC2,86.1,90.7,-0.309,80.5,89.1,34.1*
Cc1nnc(NC(=O)C2COc3ccccc3O2)s1 (centres undefined),86.3,101.5,-0.435,87.4,105.2,108.5
Cc1cccc(Oc2nc(-c3ccccc3)cc(C)c2S(C)(=O)=O)c1C,22.9,77.8,-3.86*,22.6,89.4,42.5
O=C1CC(O)(C(F)(F)F)Oc2c1ccc1ccccc21 (centres undefined),92.0,103.9,-4.25*,99.7,67.1,91.0
Clc1cccc(-c2nnc3sc(-c4ccc5c(c4)OCO5)nn23)c1,·,100.1,·,·,105.5,·
Cc1cc(C)c(NS(=O)(=O)c2ccc3c(c2)NC(=O)CC(=O)N3)c(C)c1,101.2,·,·,102.1,·,·
Cc1ccc(N(CC(=O)N/N=C/c2cc(C)n(-c3ccccc3)c2C)S(C)(=O)=O)c(C)c1,93.5,·,-6.66*,88.7,·,·
O=C(OCn1ncc(Br)c(Br)c1=O)c1ccc(F)cc1,0.6*,1.9*,0.211,0.8*,2.3*,1.8*
COc1ccccc1-c1nc2ccccc2c(=O)n1NC(=O)c1cccs1,97.2,·,·,96.8,·,·
